Assay results as given in ChEMBL document CHEMBL4304753, “Identification of New Small-Molecule Inducers of Estrogen-related Receptor α (ERRα) Degradation” (ACS Med Chem Lett, 2019).
Activity calls are given as the source filed them. The calls are words filed in the database; no cut-off is given here.

Legend:
[1] = biological target: T1, Steroid hormone receptor ERR1 (Homo sapiens, UniProt P11474); experiment: Binding affinity to GST-tagged ERRalpha-LBD (unknown origin) using fluorescein-conjugated coactivator PGC-1alpha incubated for 1 hr by TR-FRET assay
T1 sequence (P11474 whole entry): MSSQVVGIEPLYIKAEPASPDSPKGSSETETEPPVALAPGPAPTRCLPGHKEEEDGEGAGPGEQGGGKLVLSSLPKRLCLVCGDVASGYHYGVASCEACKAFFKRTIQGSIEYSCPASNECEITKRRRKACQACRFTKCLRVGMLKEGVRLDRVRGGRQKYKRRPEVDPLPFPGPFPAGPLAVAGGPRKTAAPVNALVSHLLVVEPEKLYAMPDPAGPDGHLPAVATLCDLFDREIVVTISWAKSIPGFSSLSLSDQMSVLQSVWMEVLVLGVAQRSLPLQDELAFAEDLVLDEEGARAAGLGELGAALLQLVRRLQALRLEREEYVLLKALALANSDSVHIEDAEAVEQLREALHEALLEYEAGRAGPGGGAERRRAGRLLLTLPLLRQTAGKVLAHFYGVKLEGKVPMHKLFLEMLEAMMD

[2] = biological target: T2, von Hippel-Lindau disease tumor suppressor/Steroid hormone receptor ERR1 (Homo sapiens) (UniProt P11474+P40337); experiment: Protac activity at VHL/ERRalpha in human MDA-MB-231 cells assessed as induction of […] degradation at 30 nM incubated for 4 hrs by Western blot analysis relative to control; type: cell-based
How it was run: (§1)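 MDA-MB-231 breast cancer cells were treated at the indicated concentrations for 4.0 h. ERRα protein was measured by Western blot, and % degradation was derived by densitometric image analysis. Values are means of at least three independent experiments.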

[3] = biological target: T2, von Hippel-Lindau disease tumor suppressor/Steroid hormone receptor ERR1 (Homo sapiens); experiment: Protac activity at VHL/ERRalpha in human MDA-MB-231 cells assessed as induction of […] degradation at 1 uM incubated for 4 hrs by Western blot analysis; type: cell-based; how it was run: as §1
[4] = biological target: T2, von Hippel-Lindau disease tumor suppressor/Steroid hormone receptor ERR1 (Homo sapiens); experiment: Protac activity at VHL/ERRalpha in human MDA-MB-231 cells assessed as induction of […] degradation at 100 nM incubated for 4 hrs by Western blot analysis relative to control; type: cell-based; how it was run: as §1
[5] = biological target: T2, von Hippel-Lindau disease tumor suppressor/Steroid hormone receptor ERR1 (Homo sapiens); experiment: Protac activity at VHL/ERRalpha in human MDA-MB-231 cells assessed as induction of […] degradation at 300 nM incubated for 4 hrs by Western blot analysis relative to control; type: cell-based; how it was run: as §1
[6] = biological target: T2, von Hippel-Lindau disease tumor suppressor/Steroid hormone receptor ERR1 (Homo sapiens); experiment: Protac activity at VHL/ERRalpha in epoxomicin pre-treated human MDA-MB-231 cells assessed as induction of […] degradation at 30 nM incubated for 4 hrs by Western blot analysis; type: cell-based
How it was run: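 Before treatment with PROTAC at 30 nM for 4.0 h, MDA-MB-231 cells were preincubated with the proteasome inhibitor epoxomicin. ERRα protein was then assessed by Western blot.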

[7] = biological target: T2, von Hippel-Lindau disease tumor suppressor/Steroid hormone receptor ERR1 (Homo sapiens); experiment: Protac activity at VHL/ERRalpha in human MDA-MB-231 cells assessed as induction of […] degradation at 3.0 nM incubated for 4 hrs by Western blot analysis; type: cell-based; how it was run: as §1
[8] = biological target: von Hippel-Lindau disease tumor suppressor/Estrogen-related receptor gamma (Homo sapiens) (UniProt P62508+P40337); experiment: Protac activity at VHL/ERRgamma in human MDA-MB-231 cells assessed as induction of […] degradation up to 10 uM incubated for 4 hrs by Western blot analysis; type: cell-based
How it was run: (§2)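 Levels of the ERRβ and ERRγ homologues were assessed by Western blot in MDA-MB-231 cells after 4.0 h treatment at concentrations up to 10.0 μM.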

[9] = biological target: T2, von Hippel-Lindau disease tumor suppressor/Steroid hormone receptor ERR1 (Homo sapiens); experiment: Protac activity at VHL/ERRalpha in human MDA-MB-231 cells assessed as decrease in MCAD protein expression level at 100 nM incubated for 24 hrs by Western blot analysis; type: cell-based
How it was run: (§3)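 MDA-MB-231 breast cancer cells were exposed to the degrader for 24 h. Protein levels of the ERRα downstream targets ATP5B, MCAD and PDK4 were then assessed by Western blot.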

[10] = biological target: T2, von Hippel-Lindau disease tumor suppressor/Steroid hormone receptor ERR1 (Homo sapiens); experiment: Protac activity at VHL/ERRalpha in human MDA-MB-231 cells assessed as induction of […] degradation incubated for 48 hrs by Western blot analysis; type: cell-based
How it was run: (§4)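 For the time course, MDA-MB-231 cells were exposed to PROTAC at 30 nM. ERRα protein was sampled from 30 min up to 48 h after treatment and analysed by Western blot.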

[11] = biological target: T2, von Hippel-Lindau disease tumor suppressor/Steroid hormone receptor ERR1 (Homo sapiens); experiment: Protac activity at VHL/ERRalpha in human MDA-MB-231 cells assessed as decrease in ATP5B protein expression level at 100 nM incubated for 24 hrs by Western blot analysis; type: cell-based; how it was run: as §3
[12] = biological target: T2, von Hippel-Lindau disease tumor suppressor/Steroid hormone receptor ERR1 (Homo sapiens); experiment: Protac activity at VHL/ERRalpha in human MDA-MB-231 cells assessed as induction of […] degradation at 10 nM incubated for 4 hrs by Western blot analysis relative to control; type: cell-based; how it was run: as §1
[13] = biological target: T2, von Hippel-Lindau disease tumor suppressor/Steroid hormone receptor ERR1 (Homo sapiens); experiment: Protac activity at VHL/ERRalpha in human MDA-MB-231 cells assessed as induction of […] degradation incubated for 4 hrs by Western blot analysis; type: cell-based; how it was run: as §1
[14] = biological target: von Hippel-Lindau disease tumor suppressor/Steroid hormone receptor ERR2 (Homo sapiens) (UniProt O95718+P40337); experiment: Protac activity at VHL/ERRbeta in human MDA-MB-231 cells assessed as induction of […] degradation up to 10 uM incubated for 4 hrs by Western blot analysis; type: cell-based; how it was run: as §2
[15] = biological target: T2, von Hippel-Lindau disease tumor suppressor/Steroid hormone receptor ERR1 (Homo sapiens); experiment: Protac activity at VHL/ERRalpha in human MDA-MB-231 cells assessed as induction of […] degradation incubated for 0.5 to 4 hrs by Western blot analysis; type: cell-based; how it was run: as §4
[16] = biological target: T2, von Hippel-Lindau disease tumor suppressor/Steroid hormone receptor ERR1 (Homo sapiens); experiment: Protac activity at VHL/ERRalpha in human MDA-MB-231 cells assessed as decrease in PDK4 protein expression level at 100 nM incubated for 24 hrs by Western blot analysis; type: cell-based; how it was run: as §3
[17] = biological target: T3, Steroid hormone receptor ERR1 (Homo sapiens) (UniProt P11474); experiment: Ratio of IC50 for XCT790 to IC50 for test compound for binding affinity to GST-tagged ERRalpha-LBD (unknown origin) using fluorescein-conjugated coactivator PGC-1alpha incubated for 1 hr by TR-FRET assay
T3 sequence (whole entry): T1 sequence (P11474 whole entry)

T2 sequence (P40337 whole entry, looked up, one chain of several): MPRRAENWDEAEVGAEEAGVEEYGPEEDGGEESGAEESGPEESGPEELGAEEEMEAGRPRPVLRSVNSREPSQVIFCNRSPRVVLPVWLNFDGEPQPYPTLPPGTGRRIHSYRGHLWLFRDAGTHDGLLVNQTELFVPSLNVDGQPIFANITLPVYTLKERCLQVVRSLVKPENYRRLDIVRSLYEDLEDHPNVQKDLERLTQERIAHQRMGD
Sequence of von Hippel-Lindau disease tumor suppressor/Steroid hormone receptor ERR2 (Homo sapiens) (O95718 whole entry, looked up): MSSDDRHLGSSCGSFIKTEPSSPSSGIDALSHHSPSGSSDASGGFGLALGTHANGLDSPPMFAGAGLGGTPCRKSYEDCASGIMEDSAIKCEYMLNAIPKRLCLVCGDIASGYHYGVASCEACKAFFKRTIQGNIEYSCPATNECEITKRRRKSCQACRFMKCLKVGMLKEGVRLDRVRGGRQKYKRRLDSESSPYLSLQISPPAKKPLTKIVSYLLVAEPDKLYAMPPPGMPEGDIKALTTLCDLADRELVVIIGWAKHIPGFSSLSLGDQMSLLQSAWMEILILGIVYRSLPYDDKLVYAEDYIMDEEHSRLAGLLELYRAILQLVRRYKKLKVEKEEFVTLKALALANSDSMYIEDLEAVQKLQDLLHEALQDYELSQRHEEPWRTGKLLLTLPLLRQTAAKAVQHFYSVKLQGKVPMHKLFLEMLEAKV
Sequence of von Hippel-Lindau disease tumor suppressor/Steroid hormone receptor ERR2 (Homo sapiens) (P40337 whole entry, looked up): as the sequence (P40337 whole entry, looked up, one chain of several) above
Sequence of von Hippel-Lindau disease tumor suppressor/Estrogen-related receptor gamma (Homo sapiens) (P40337 whole entry, looked up): as the sequence (P40337 whole entry, looked up, one chain of several) above
Sequence of von Hippel-Lindau disease tumor suppressor/Estrogen-related receptor gamma (Homo sapiens) (P62508 whole entry, looked up): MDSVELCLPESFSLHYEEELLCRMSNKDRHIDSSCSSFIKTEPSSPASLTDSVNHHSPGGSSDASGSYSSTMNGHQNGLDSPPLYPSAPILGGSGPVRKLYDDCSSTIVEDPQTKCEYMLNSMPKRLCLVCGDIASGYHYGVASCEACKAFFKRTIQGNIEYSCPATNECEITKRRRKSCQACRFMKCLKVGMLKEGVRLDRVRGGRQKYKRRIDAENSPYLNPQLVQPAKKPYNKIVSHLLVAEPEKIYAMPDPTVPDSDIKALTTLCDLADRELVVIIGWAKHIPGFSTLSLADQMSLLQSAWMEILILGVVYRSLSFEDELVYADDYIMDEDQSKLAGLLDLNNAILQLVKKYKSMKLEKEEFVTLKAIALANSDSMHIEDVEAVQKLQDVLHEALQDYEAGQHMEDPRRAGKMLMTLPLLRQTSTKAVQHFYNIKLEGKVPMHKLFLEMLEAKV

IC50 [1] [nM] | Activity [2] [%] | Activity [4] [%] | SMILES | further results
20.3 |  |  | COC(=O)/C(C#N)=C/c1ccc(OCc2ccc(C(F)(F)F)cc2C(F)(F)F)c(OC)c1 | 
5.33 | 6 |  | COc1cc(/C=C(\C#N)C(=O)NCCCCC(=O)N[C@H](C(=O)N2C[C@@H](O)C[C@H]2C(=O)NCc2ccc(-c3scnc3C)cc2)C(C)(C)C)ccc1OCc1ccc(C(F)(F)F)cc1C(F)(F)F | 
4.67 |  |  | COc1cc(/C=C(\C#N)C(=O)NCCOCCC(=O)O)ccc1OCc1ccc(C(F)(F)F)cc1C(F)(F)F | Activity [3]: inactive
4.33 |  |  | COCCNC(=O)/C(C#N)=C/c1ccc(OCc2ccc(C(F)(F)F)cc2C(F)(F)F)c(OC)c1 | 
7.33 | 28 | 50 | COc1cc(/C=C(\C#N)C(=O)NCCC(=O)N[C@H](C(=O)N2C[C@H](O)C[C@H]2C(=O)NCc2ccc(-c3scnc3C)cc2)C(C)(C)C)ccc1OCc1ccc(C(F)(F)F)cc1C(F)(F)F | 
5.33 | 0 | 15 | COc1cc(/C=C(\C#N)C(=O)NCCOCCOCCC(=O)N[C@H](C(=O)N2C[C@H](O)C[C@H]2C(=O)NCc2ccc(-c3scnc3C)cc2)C(C)(C)C)ccc1OCc1ccc(C(F)(F)F)cc1C(F)(F)F | Activity [5]: 19%
12.3 | 23 | 71 | COc1cc(/C=C(\C#N)C(=O)NCCCCCCC(=O)N[C@H](C(=O)N2C[C@H](O)C[C@H]2C(=O)NCc2ccc(-c3scnc3C)cc2)C(C)(C)C)ccc1OCc1ccc(C(F)(F)F)cc1C(F)(F)F | 
12.7 | 83 | 96 | COc1cc(/C=C(\C#N)C(=O)NCCCCC(=O)N[C@H](C(=O)N2C[C@H](O)C[C@H]2C(=O)NCc2ccc(-c3scnc3C)cc2)C(C)(C)C)ccc1OCc1ccc(C(F)(F)F)cc1C(F)(F)F | Activity [6]: inactive; Activity [7]: Active; Activity [8]: inactive; Activity [9]: Active; Activity [10]: inactive; Activity [11]: Active; Activity [12]: 39%; Activity [13]: Dose-dependent effect; Activity [14]: inactive; Activity [15]: Active; Activity [16]: Active
4.33 |  |  | COc1cc(/C=C(\C#N)C(N)=O)ccc1OCc1ccc(C(F)(F)F)cc1C(F)(F)F | 
7.67 | 3 | 9 | COc1cc(/C=C(\C#N)C(=O)NCCCCCCCC(=O)N[C@H](C(=O)N2C[C@H](O)C[C@H]2C(=O)NCc2ccc(-c3scnc3C)cc2)C(C)(C)C)ccc1OCc1ccc(C(F)(F)F)cc1C(F)(F)F | 
6 |  |  | COc1cc(/C=C(\C#N)C(=O)NCCCCC(=O)O)ccc1OCc1ccc(C(F)(F)F)cc1C(F)(F)F | 
 |  |  | Cc1ncsc1-c1ccc(CNC(=O)[C@@H]2C[C@@H](O)CN2C(=O)[C@@H](N)C(C)(C)C)cc1 | Activity [3]: inactive
5.67 |  |  | COc1cc(/C=C(\C#N)C(=O)O)ccc1OCc1ccc(C(F)(F)F)cc1C(F)(F)F | Ratio IC50 [17]: 11
11.3 | 79 | 92 | COc1cc(/C=C(\C#N)C(=O)NCCOCC(=O)N[C@H](C(=O)N2C[C@H](O)C[C@H]2C(=O)NCc2ccc(-c3scnc3C)cc2)C(C)(C)C)ccc1OCc1ccc(C(F)(F)F)cc1C(F)(F)F | 
5.67 | 58 | 78 | COc1cc(/C=C(\C#N)C(=O)NCCCCCC(=O)N[C@H](C(=O)N2C[C@H](O)C[C@H]2C(=O)NCc2ccc(-c3scnc3C)cc2)C(C)(C)C)ccc1OCc1ccc(C(F)(F)F)cc1C(F)(F)F | 
6.33 | 58 | 85 | COc1cc(/C=C(\C#N)C(=O)NCCCC(=O)N[C@H](C(=O)N2C[C@H](O)C[C@H]2C(=O)NCc2ccc(-c3scnc3C)cc2)C(C)(C)C)ccc1OCc1ccc(C(F)(F)F)cc1C(F)(F)F | 
8 | 1 | 40 | COc1cc(/C=C2\SC(=O)N(CCOCCC(=O)N[C@H](C(=O)N3C[C@H](O)C[C@H]3C(=O)NCc3ccc(-c4scnc4C)cc3)C(C)(C)C)C2=O)ccc1Oc1ccc(C#N)cc1C(F)(F)F | 
9.33 | 63 | 89 | COc1cc(/C=C(\C#N)C(=O)NCCOCCC(=O)N[C@H](C(=O)N2C[C@H](O)C[C@H]2C(=O)NCc2ccc(-c3scnc3C)cc2)C(C)(C)C)ccc1OCc1ccc(C(F)(F)F)cc1C(F)(F)F | Activity [12]: 25%
7 | 0 | 4 | COc1cc(/C=C(\C#N)C(=O)NCCOCCOCCOCCC(=O)N[C@H](C(=O)N2C[C@H](O)C[C@H]2C(=O)NCc2ccc(-c3scnc3C)cc2)C(C)(C)C)ccc1OCc1ccc(C(F)(F)F)cc1C(F)(F)F | Activity [5]: 10%
